Experimental data as given in ChEMBL document CHEMBL1165898, “Novel chromeno [2,3-b]-pyrimidine derivatives as potential anti-microbial agents” (2010).
Values after ≈ are worked out from the molar mass of the structure shown. Active and inactive are the calls of the source. The calls are words filed in the database; no cut-off is given here.

Tests used:
Bacillus subtilis [1] = experiment: Antibacterial activity against Bacillus subtilis after 16 hrs by serial dilution method; assay type: functional
Pseudomonas aeruginosa [2] = experiment: Antibacterial activity against Pseudomonas aeruginosa at 1.6125 to […] after 16 hrs by serial dilution method; assay type: functional, organism-based
In short: (§1)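 Tube broth dilution MIC in trypticase soya broth. Colonies from a fresh plate were grown 6 h at 37 °C, adjusted to […] with sterile PBS (10⁸ cfu/mL), then diluted 10³-fold in broth to 10⁵ cfu/mL. Compounds were serially diluted across six tubes per organism and 1 mL inoculum was added. Inoculum-only and broth-only controls were run. Incubation was 16 h at 37 °C. MIC was read as no visible growth.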

Staphylococcus aureus [3] = experiment: Antibacterial activity against Staphylococcus aureus after 16 hrs by serial dilution method; assay type: functional
Escherichia coli [4] = experiment: Antibacterial activity against Escherichia coli after 16 hrs by serial dilution method; assay type: functional
Escherichia coli [5] = experiment: Antibacterial activity against Escherichia coli at 1.6125 to […] after 16 hrs by serial dilution method; assay type: functional, organism-based; in short: as §1
Staphylococcus aureus [6] = experiment: Antibacterial activity against Staphylococcus aureus at 1.6125 to […] after 16 hrs by serial dilution method; assay type: functional, organism-based; in short: as §1
Bacillus subtilis [7] = experiment: Antibacterial activity against Bacillus subtilis at 1.6125 to […] after 16 hrs by serial dilution method; assay type: functional, organism-based; in short: as §1
Pseudomonas aeruginosa [8] = experiment: Antibacterial activity against Pseudomonas aeruginosa after 16 hrs by serial dilution method; assay type: functional; in short: as §1

SMILES | MIC (Bacillus subtilis [1]) | MIC (Pseudomonas aeruginosa [2]) | MIC (Staphylococcus aureus [3]) | MIC (Escherichia coli [4]) | MIC (Escherichia coli [5]) | MIC (Staphylococcus aureus [6]) | MIC (Bacillus subtilis [7]) | MIC (Pseudomonas aeruginosa [8])
c1ccc(CN2CCC(Nc3ncnc4c3Cc3ccccc3O4)CC2)cc1 | 1.61 µg/mL (≈ 4.33 µM) | inactive | 1.61 µg/mL (≈ 4.33 µM) | 3.12 µg/mL (≈ 8.39 µM) | – | – | – | –
Clc1ccc(Nc2ncnc3c2Cc2ccccc2O3)c(Cl)c1 | – | inactive | – | – | inactive | inactive | inactive | –
Cc1ccc(Nc2ncnc3c2Cc2ccccc2O3)cc1F | – | inactive | 50 µg/mL (≈ 163 µM) | – | inactive | – | inactive | –
c1ccc2c(c1)Cc1c(NC34CC5CCCC(C3)C5C4)ncnc1O2 (stereo not drawn) | – | – | – | 50 µg/mL (≈ 150 µM) | – | inactive | inactive | 50 µg/mL (≈ 150 µM)
Cc1ccc(C)c(Nc2ncnc3c2Cc2ccccc2O3)c1 | 1.61 µg/mL (≈ 5.32 µM) | inactive | 1.61 µg/mL (≈ 5.32 µM) | – | inactive | – | – | –
Cc1cc(C(F)(F)F)ccc1Nc1ncnc2c1Cc1ccccc1O2 | – | inactive | – | – | inactive | inactive | inactive | –
CO/N=C(\C(=O)N[C@@H]1C(=O)N2C(C(=O)O)=C(CSc3nc(=O)c(O)nn3C)CS[C@H]12)c1csc(N)n1 [CEFTRIAXONE] | 1.61 µg/mL (≈ 2.91 µM) | – | 3.12 µg/mL (≈ 5.63 µM) | 1.61 µg/mL (≈ 2.91 µM) | – | – | – | 1.61 µg/mL (≈ 2.91 µM)
Nc1ncnc2c1Cc1ccccc1O2 | – | inactive | – | – | inactive | inactive | inactive | –
Clc1ccc(CNc2ncnc3c2Cc2ccccc2O3)cc1 | 1.61 µg/mL (≈ 4.98 µM) | inactive | 1.61 µg/mL (≈ 4.98 µM) | 50 µg/mL (≈ 154 µM) | – | – | – | –
Cc1cnc(Nc2ncnc3c2Cc2ccccc2O3)s1 | – | – | – | – | inactive | inactive | inactive | 25 µg/mL (≈ 84.4 µM)
c1ccc(CNc2ncnc3c2Cc2ccccc2O3)cc1 | 1.61 µg/mL (≈ 5.57 µM) | inactive | 1.61 µg/mL (≈ 5.57 µM) | 25 µg/mL (≈ 86.4 µM) | – | – | – | –
c1ccc2c(c1)Cc1c(Nc3cccc4ccccc34)ncnc1O2 | 1.61 µg/mL (≈ 4.96 µM) | inactive | 1.61 µg/mL (≈ 4.96 µM) | – | inactive | – | – | –
